Results: PubChem BioAssay
Calls of active or inactive are those of the source.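 How the source made its calls, unless noted: active means GFP response above 150% of the DMSO level; inconclusive means fewer than 70 events counted for a yeast strain; inactive means the rest.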

Key:
[1] = hit retest on RPL19A-GFP reporter strain – cell-based, S. cerevisiae, flow cytometry, cherry picks, mother/daughter gates, confirmation (AID 2270;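 active means GFP response below 50% of the DMSO control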); details: 3 h, at 10 µM, stronger effect = lower value, 100 = same GFP as DMSO wells
[2] = yeast TOR pathway reporter LAP4-GFP change – cell-based, cherry picks, flow cytometry, mother/daughter gates, confirmation (AID 2271;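 active means GFP response above 150% of the DMSO control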;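 further: ratio of sample to DMSO plate mean so 100% equals DMSO level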); details: S. cerevisiae LAP4-GFP strain, 3 h, at 10 µM, stronger effect = higher value, 100 means same as DMSO control
In short: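 Test system: GFP-fusion yeast strain / Amount: 0.2 OD600 cells / Buffer or medium: SC medium / Dosing: 10 µM single dose / Incubation: compound exposure 3 h at 30 °C, end-over-end rotation / Detection: HT flow cytometry, GFP fluorescence channel / Evaluation: median GFP fluorescence as percent of plate-mean DMSO wells / Control set: DMSO-only negative wells, rapamycin 400 ng/mL positive wells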

[3] = TOR pathway reporter MEP2-GFP, retest of hits – S. cerevisiae, flow cytometry GFP, cherry picks, confirmation (AID 2272;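 active means GFP response above 150% of the DMSO control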;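 further: ratio of well signal to plate DMSO mean so 100% equals DMSO level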); details: S. cerevisiae MEP2-GFP strain, 3 h, at 10 µM, stronger effect = higher value
[4] = yeast AGP1-GFP fluorescence change, single-dose – cell-based, flow cytometry, S. cerevisiae, cherry picks, confirmation (AID 2273);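 further: median GFP channel fluorescence over the whole cell population gate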; details: S. cerevisiae AGP1-GFP strain, 3 h, at 10 µM
[5] = TOR pathway CIT2 reporter hit retest – S. cerevisiae, GFP fusion, cherry picks, mother/daughter gates, confirmation (AID 2274); details: S. cerevisiae CIT2-GFP strain, flow cytometry, 3 h, at 10 µM, stronger effect = higher value
[6] = measured here: daughter cell gate
[7] = measured here: mother cell gate
[8] = measured here: daughter cell gate response
[9] = measured here: mother cell gate response

Structure (SMILES) | GFP response vs DMSO [1] | GFP response vs DMSO [1, 6] | GFP response vs DMSO [1, 7] | GFP response relative to DMSO [2] | GFP response relative to DMSO [2, 8] | GFP response relative to DMSO [2, 9] | GFP response vs DMSO [3] | GFP response, % of DMSO [4] | GFP response, % of DMSO [5] | GFP response, % of DMSO [5, 6] | GFP response, % of DMSO [5, 7]
Cc1ccc(C)c(Cn2ncc3ccccc32)c1 | 95.8% (inactive) | 98.1% | 95.4% | 100% (inactive) | 97.5% | 104% | 106% (inactive) | 90.7% (inactive) | 94.4% (inactive) | 95.8% | 92.6%
Cc1ncc2c(n1)-c1cc(F)ccc1SC2 | 104% (inactive) | 105% | 103% | 87.6% (inactive) | 89.6% | 85.5% | 109% (inactive) | 94.5% (inactive) | 113% (inactive) | 116% | 109%
Cc1cc(=O)oc2c(C(=O)/C=C\c3cccs3)c(O)ccc12 | 98% (inactive) | 100% | 95.3% | 145% (inactive) | 136% | 154% | 107% (inactive) | 101% (inactive) | 95.9% (inactive) | 99.2% | 91.9%
O=C(Nc1nc(-c2ccccc2)cs1)c1cccs1 | 99.7% (inactive) | 94.2% | 101% | 101% (inactive) | 100% | 106% | 93.5% (inactive) | 86.9% (inactive) | 97.8% (inactive) | 94.8% | 98.7%
CN1Cc2sc(NC(=S)NC(=O)c3ccccc3)c(C#N)c2CC1(C)C | 99.5% (inactive) | 99.8% | 100% | 109% (inactive) | 104% | 111% | 133% (inactive) | 106% (inactive) | 109% (inactive) | 109% | 110%
O=C1c2cccc3c(N4CCCCC4)ccc(c23)C(=O)N1CCO | 100% (inactive) | 94.9% | 94.9% | 99.5% (inactive) | 99.1% | 98.4% | 105% (inactive) | 103% (inactive) | 103% (inactive) | 101% | 96.8%
COC(=O)C1CCN(C(=O)COC(=O)CCc2nc3ccccc3c(=O)[nH]2)CC1 | 98.8% (inactive) | 99.6% | 99.8% | 97.7% (inactive) | 97.9% | 96.5% | 99.5% (inactive) | 98% (inactive) | 99.3% (inactive) | 102% | 95.6%
Cc1cc(NCCN2CCOCC2)n2nc(C)c(-c3ccccc3)c2n1 | 98.8% (inactive) | 99.1% | 97.4% | 100% (inactive) | 95% | 99.5% | 102% (inactive) | 95.2% (inactive) | 92.1% (inactive) | 94.6% | 91%
COc1ccc(NC(=O)C2C3C=CC(C3)C2C(=O)NCc2ccco2)c(OC)c1 (centres undefined) | 97.6% (inactive) | 94.4% | 93.3% | 100% (inactive) | 96% | 94.4% | 101% (inactive) | 103% (inactive) | 98.6% (inactive) | 95.8% | 96%
CCCS(=O)(=O)N1CCC(C(=O)c2cccc(C(F)(F)F)c2)CC1 | 98.8% (inactive) | 97% | 98.2% | 101% (inactive) | 98.7% | 102% | 100% (inactive) | 97.8% (inactive) | 91.3% (inactive) | 93.2% | 89.1%
Cc1c(NC(=O)/C(C#N)=C/c2c(N3CCCCC3)nc3ccccn3c2=O)c(=O)n(-c2ccccc2)n1C | 95% (inactive) | 95.1% | 96.6% | 94.1% (inactive) | 94.4% | 95.1% | 96.2% (inactive) | 109% (inactive) | 101% (inactive) | 105% | 101%
[O-][n+]1cccc2c(Br)cc(Br)c(O)c21 | 98.2% (inactive) | 99.6% | 95.6% | 258% (active) | 215% | 251% | 178% (active) | 112% (inactive) | 101% (inactive) | 103% | 95.7%
CCC(=O)c1ccc(N2CCN(C(=O)c3ccc(Br)cc3)CC2)c(F)c1 | 97.6% (inactive) | 97.6% | 94.4% | 115% (inactive) | 117% | 112% | 101% (inactive) | 96.1% (inactive) | 95.9% (inactive) | 97.4% | 93.2%
CC(=O)NN1C(=O)/C(=C/c2ccc(Br)o2)SC1=S | 103% (inactive) | 101% | 102% | 128% (inactive) | 122% | 126% | 139% (inactive) | 111% (inactive) | 153% (active) | 150% | 150%
